Here are results for six molecules from ChEMBL document CHEMBL1147330, “Cytotoxic and antimalarial bisbenzylisoquinoline alkaloids from Cyclea barbata” (1993).

Holding throughout (assay type): functional
Experiment [1] can be described thus: Cytotoxicity against human multidrug-sensitive KB3 cells. Particulars: read-out: ED50 (the source's name).
Experiment [2] has as its system Plasmodium falciparum. Briefly: Antimalarial activity against chloroquine-resistant Plasmodium falciparum W2 infected type A+ human erythrocytes by [3H]hypoxanthine uptake. Particulars: read-out: ED50 (the source's name). The procedure, abridged: (§1)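 P. falciparum (chloroquine-sensitive D-6, chloroquine-resistant W-2) in type A+ human erythrocytes, 6% hematocrit, RPMI-1640 with 32 mM NaHCO3, 25 mM HEPES, 10% heat-inactivated A+ human plasma; 5% O2/5% CO2/90% N2, 37°. Test compounds in duplicate at 125,000–3 ng/ml; quinine control 250–0.3 ng/ml. ED50 = 50% inhibition of parasite [3H]hypoxanthine incorporation vs zero-drug controls, by non-linear regression.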

Experiment [3] can be described thus: Cytotoxicity against human multidrug-resistant KBV1 cells. Particulars: KB-V1, read-out: ED50 (the source's name).
The test system of experiment [4] is Plasmodium falciparum. Briefly: Antimalarial activity against chloroquine-sensitive Plasmodium falciparum D6 infected type A+ human erythrocytes by [3H]hypoxanthine uptake. Particulars: read-out: ED50 (the source's name). The procedure, abridged:
as §1

A further experiment has as its system P388. The experiment is described as follows: Cytotoxicity against mouse P388 cells. The settings on record: read-out: ED50 (the source's name).

In brackets after ≈: the same amount, converted by molar mass.

On to `COc1ccc2cc1Oc1ccc(cc1)C[C@H]1c3cc(c(OC)cc3CCN1C)Oc1c(O)c(OC)cc3c1[C@@H](C2)N(C)CC3`, for which the EC50 in experiment [1] came out at 3.4 µg/mL (≈ 5.59 µM); in the experiment with Plasmodium falciparum [2] it was 0.078 µg/mL (≈ 0.128 µM); in experiment [3], 11 µg/mL (≈ 18.1 µM); in the experiment with Plasmodium falciparum [4], 0.0651 µg/mL (≈ 0.107 µM); in the experiment on P388, 0.36 µg/mL (≈ 0.591 µM).
On to `COc1ccc2cc1Oc1ccc(cc1)C[C@H]1c3c(cc(OC)c(O)c3Oc3cc4c(cc3OC)CCN(C)[C@H]4C2)CCN1C`, for which the EC50 in experiment [1] was 2.2 µg/mL (≈ 3.61 µM); in the experiment with Plasmodium falciparum [2] it was 0.0406 µg/mL (≈ 0.0667 µM); in experiment [3], 4.4 µg/mL (≈ 7.23 µM); in the experiment with Plasmodium falciparum [4] it was 0.029 µg/mL (≈ 0.0476 µM); with P388, 0.57 µg/mL (≈ 0.936 µM).
For `COc1ccc2cc1Oc1ccc(cc1)C[C@@H]1c3cc(c(OC)cc3CCN1C)Oc1c(O)c(OC)cc3c1[C@@H](C2)N(C)CC3`, in that order: 9.8 µg/mL (≈ 16.1 µM), 0.164 µg/mL (≈ 0.269 µM), 11 µg/mL (≈ 18.1 µM), 0.0527 µg/mL (≈ 0.0866 µM) and 0.25 µg/mL (≈ 0.411 µM).
For `COc1ccc2cc1Oc1ccc(cc1)C[C@H]1c3cc(c(OC)cc3CCN1C)Oc1c(OC)c(OC)cc3c1[C@H](C2)N(C)CC3` [FANCHININ], in that order: 2.1 µg/mL (≈ 3.37 µM), 0.16 µg/mL (≈ 0.257 µM), 3.7 µg/mL (≈ 5.94 µM), 0.179 µg/mL (≈ 0.287 µM) and 0.4 µg/mL (≈ 0.642 µM).
The like results for `COc1ccc2cc1Oc1ccc(cc1)C[C@H]1c3c(cc(OC)c(O)c3Oc3cc4c(cc3OC)CCN(C)[C@@H]4C2)CCN1C` [HOMOAROMOLINE] were, in that order, 3.6 µg/mL (≈ 5.91 µM), 0.451 µg/mL (≈ 0.741 µM), 15 µg/mL (≈ 24.6 µM), 0.232 µg/mL (≈ 0.381 µM) and 0.31 µg/mL (≈ 0.509 µM).
On to `C=C[C@H]1CN2CC[C@H]1C[C@H]2[C@H](O)c1ccnc2ccc(OC)cc12` [QUININE], for which the EC50 was more than 20 µg/mL in experiment [1]; 0.0308 µg/mL (≈ 0.0949 µM) with Plasmodium falciparum [2]; more than 20 µg/mL in experiment [3]; 0.0076 µg/mL (≈ 0.0234 µM) in the experiment with Plasmodium falciparum [4]; more than 5 µg/mL in the experiment with P388.
